Source: ChEMBL document CHEMBL3870363, “Systematic Study of Effects of Structural Modifications on the Aqueous Solubility of Drug-like Molecules” (ACS Med Chem Lett, 2017)
≈ marks a conversion by molar mass, not a printed value.

How the values were obtained:
[1] = Aqueous solubility of the compound in Britton-Robinson buffer at pH 6.5 measured after 2 days by saturation shake flask based UV-vis spectroscopy; format: physicochemical
Procedure, shortened: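 Shake-flask method: saturated solutions formed by stirring 2 days in Britton–Robinson buffer (pH 6.5), then filtered through a 0.2 μm pore syringe filter and quantified by UV–vis. Piroxicam served as a repeated control.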

[2] = target: T1, Macrophage migration inhibitory factor (Homo sapiens, UniProt P14174); assay: Inhibition of recombinant human MIF tautomerase activity expressed in Escherichia coli assessed as borate-enol complex formation using 4-hydroxyphenyl pyruvic acid as substrate preincubated for 20 mins followed by substrate addition measured for 175 sec by spectrophotometric analysis
T1 sequence (P14174 whole entry): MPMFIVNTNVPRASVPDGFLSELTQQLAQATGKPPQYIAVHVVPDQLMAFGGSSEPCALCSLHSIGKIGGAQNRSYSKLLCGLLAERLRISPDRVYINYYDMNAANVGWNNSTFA

[3] = Equilibrium solubility of the compound in Britton-Robinson buffer stirred for 6 hrs followed by sedimentation for 18 hrs by saturation shake flask based UV-vis spectroscopy; format: physicochemical

SMILES | solubility thermodynamic at 48 h [1] [µg/mL] | Ki [2] [nM] | solubility thermodynamic at 6 h [3] [µg/mL]
COCCOc1ccc2nc(-c3cn(-c4ccc(O)cc4)nn3)ccc2c1 | 3.6 to 4 (≈ 9.93 to 11 µM) | – | –
O=C(O)COCCOc1ccc2nc(-c3cn(-c4ccc(O)c(F)c4)nn3)ccc2c1 | 867 (≈ 2040 µM) | 37 | –
NCCOc1ccc2nc(-c3cn(-c4ccc(O)cc4)nn3)ccc2c1.O=C(O)C(F)(F)F | 3.7 | – | –
O=C(O)COc1ccc2nc(-c3cn(-c4ccc(O)c(F)c4)nn3)ccc2c1 | 37 (≈ 97.3 µM) | – | –
COCCOCCOc1ccc2nc(-c3cn(-c4ccc(O)cc4)nn3)ccc2c1 | 2.4 (≈ 5.9 µM) | 147 | –
NCCOCCOc1ccc2nc(-c3cn(-c4ccc(O)cc4)nn3)ccc2c1.O=C(O)C(F)(F)F | 13.9 | – | –
O=C(O)c1cccc(Oc2cccc3nc(-c4cn(-c5ccc(O)c(F)c5)nn4)ccc23)c1 | 47.2 (≈ 107 µM) | – | –
COCCOc1cccc(Oc2cccc3nc(-c4cn(-c5ccc(O)c(F)c5)nn4)ccc23)c1 | 6.1 (≈ 12.9 µM) | 24 | –
O=C(O)COc1ccc2nc(-c3cn(-c4ccc(O)cc4)nn3)ccc2c1 | 365 (≈ 1010 µM) | – | –
OCCOc1ccc2nc(-c3cn(-c4ccc(O)cc4)nn3)ccc2c1 | 2.6 (≈ 7.46 µM) | – | –
O=C(O)CCCOc1ccc2nc(-c3cn(-c4ccc(O)c(F)c4)nn3)ccc2c1 | 19.2 (≈ 47 µM) | – | –
Oc1ccc(-n2cc(-c3ccc4cc(OCC5CCCCO5)ccc4n3)nn2)cc1 (stereo not drawn) | 3.4 (≈ 8.45 µM) | 270 | –
O=C(O)COc1ccc2nc(-c3cn(-c4ccccc4)nn3)ccc2c1 | 1050 (≈ 3020 µM) | 1370 | –
Oc1ccc(-n2cc(-c3ccc4ccccc4n3)nn2)cc1 | 2.2 (≈ 7.63 µM) | – | –
Oc1ccc(-n2cc(-c3ccc4cc(OCCOCCN5CCOCC5)ccc4n3)nn2)cc1F | 27.2 (≈ 56.7 µM) | – | –
NCCOCCOc1ccc2nc(-c3cn(-c4ccc(O)c(F)c4)nn3)ccc2c1.O=C(O)C(F)(F)F | 9.1 | – | –
CN1C(C(=O)Nc2ccccn2)=C(O)c2ccccc2S1(=O)=O [PIROXICAM] | 6.5 (≈ 19.6 µM) | – | 6.36 (≈ 19.2 µM)
